Results on 25 molecules are retold here after ChEMBL document CHEMBL1127325, “Potent gastrin-releasing peptide (GRP) antagonists derived from GRP (19-27) with a C-terminal DPro psi [CH2NH]Phe-NH2 and N-terminal aromatic residues” (J Med Chem, 1994).

Assay [1] deals with T1, Gastrin-releasing peptide receptor (Mus musculus, UniProt P21729). Kind of assay: Ability of peptide to inhibit binding of 10 pM [125I]gastrin releasing peptide to S-3T3 cell membrane. Format: cell-based. The gist of the method:
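Swiss 3T3 membranes (10 µg protein) incubated in triplicate with 10 pM [125I]GRP(1-27) in HEPES-KOH pH 6.8 (20 mM) with EGTA, MgCl2, BSA and protease inhibitors, 60 min at 37 °C with shaking. Terminated by filtration through PEI-pretreated GF/B filters, gamma counted. Nonspecific binding taken with 10 nM unlabeled GRP(1-27). IC50 for half-maximal inhibition of specific binding by Hill plot analysis.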

For assay [2], the target named is T1, Gastrin-releasing peptide receptor. The experiment in a line: The ability of the peptide to inhibit the binding of 50 pM [125I]gastrin releasing peptide to intact S-3T3 cells. Format: cell-based. An outline of the steps: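 Serially diluted peptides overlaid in triplicate on quiescent Swiss 3T3 monolayers (about 10^5 cells) with 50 pM [125I]GRP in maintenance medium, 30 min at 37 °C. Monolayers washed three times with chilled medium, solubilized, radioactivity counted. IC50 values reported.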

Assay [3] addresses Gastrin-releasing peptide receptor (Mus musculus) (UniProt P21729). Kind of assay: Inhibition of 6 nM bombesin induced [3H]thymidine incorporation measured in swiss 3T3 cells using a mitogenicity assay. Format: functional, cell-based. The gist of the method:
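Density-arrested quiescent Swiss 3T3 monolayers treated in triplicate with test peptide (generally log dilutions) plus 6 nM bombesin for 18 h, then pulsed 2 h with 0.5 µCi [3H]thymidine per well. Cells washed with cold PBS, fixed in methanol/acetic acid, solubilized, scintillation counted. IC50 ± SEM over replicate trials; na means no activity at 10^-4 M.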
(Dividing cells build labelled thymidine or BrdU into new DNA.)

The structures appear in SMILES notation. Where a SMILES comes first, the peptide text is derived from it. [ ]: non-standard residue; d: D form. The star is where a group is joined. ProΨ(CH2NH)PheNH2 = NC(=O)[C@H](Cc1ccccc1)NC[C@@H]1CCCN1*; dProψ(CH2NH)PheNH2 = NC(=O)[C@H](Cc1ccccc1)NC[C@H]1CCCN1*; X3 = NC(=O)[C@H](Cc1ccc(O)cc1)NC[C@H]1CCCN1*; Desaminotyrosyl = O=C(CCc1ccc(O)cc1)*; Hydrocinnamoyl = O=C(CCc1ccccc1)*; X9 = O=C(CCN1c2ccccc2Sc2ccccc21)*; X2 = O=C(Cc1ccccc1C(F)(F)F)*; X5 = C[C@@H](C(=O)*)c1ccccc1; X6 = C[C@H](C(=O)*)c1ccccc1; X7 = CC(C)(CC(=O)*)c1ccccc1; Sar = CNCC(=O)O

T1 sequence (P21729 whole entry): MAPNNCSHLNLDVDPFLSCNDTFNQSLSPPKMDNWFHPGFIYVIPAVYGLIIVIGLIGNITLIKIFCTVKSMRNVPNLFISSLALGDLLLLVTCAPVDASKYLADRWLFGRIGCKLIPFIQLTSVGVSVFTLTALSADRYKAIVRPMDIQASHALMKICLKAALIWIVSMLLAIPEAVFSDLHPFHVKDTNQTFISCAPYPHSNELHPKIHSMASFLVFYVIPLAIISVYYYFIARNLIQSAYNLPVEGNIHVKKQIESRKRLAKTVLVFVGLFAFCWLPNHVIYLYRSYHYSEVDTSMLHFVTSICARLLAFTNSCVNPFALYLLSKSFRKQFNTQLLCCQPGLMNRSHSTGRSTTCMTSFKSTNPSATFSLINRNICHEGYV
Sequence of Gastrin-releasing peptide receptor (Mus musculus) (P21729 whole entry): as above

A word on the IC50: it is the point on the concentration scale where inhibition reaches its midpoint. Lower therefore signals greater potency. For `CC(C)[C@H](NC(=O)[C@H](C)NC(=O)[C@H](Cc1c[nH]c2ccccc12)NC(=O)[C@H](Cc1cnc[nH]1)NC(=O)C[C@H](C)c1ccccc1)C(=O)N[C@H](C)C(=O)N[C@@H](Cc1cnc[nH]1)C(=O)N1CCC[C@@H]1CN[C@@H](Cc1ccccc1)C(N)=O`, the IC50 turned out to be 0.21 nM in assay [1] and 10 nM in assay [2].
As to `CC(C)[C@H](NC(=O)[C@H](C)NC(=O)[C@H](Cc1c[nH]c2ccccc12)NC(=O)[C@H](Cc1cnc[nH]1)NC(=O)c1cc2ccccc2cn1)C(=O)N[C@H](C)C(=O)N[C@@H](Cc1cnc[nH]1)C(=O)N1CCC[C@@H]1CN[C@@H](Cc1ccccc1)C(N)=O`, in assay [1], the IC50 amounted to 0.57 nM.
On to `CC(C)[C@H](NC(=O)[C@H](C)NC(=O)[C@H](Cc1c[nH]c2ccccc12)NC(=O)[C@H](Cc1c[nH]cn1)NC(=O)Cc1ccccc1N)C(=O)N[C@H](C)C(=O)N[C@@H](Cc1c[nH]cn1)C(=O)N1CCC[C@@H]1CN[C@@H](Cc1ccccc1)C(N)=O`, for which the Activity in assay [3] turned out to be 13 nM. Further, the IC50 in assay [1] was determined as 2 nM; in assay [2] it was 0.1 nM.
Take `CC(C)[C@H](NC(=O)[C@H](C)NC(=O)[C@H](Cc1c[nH]c2ccccc12)NC(=O)[C@H](Cc1c[nH]cn1)NC(=O)CC(C)(C)c1ccccc1)C(=O)N[C@H](C)C(=O)N[C@@H](Cc1c[nH]cn1)C(=O)N1CCC[C@@H]1CN[C@@H](Cc1ccccc1)C(N)=O` (X7-HWAV[dA]H-{dProψ(CH2NH)PheNH2}): the Activity in assay [3] is 18 nM. Also, the IC50 was 1.2 nM in assay [1] and 10 nM in assay [2].
`CC(C)[C@H](NC(=O)[C@H](C)NC(=O)[C@H](Cc1c[nH]c2ccccc12)NC(=O)[C@H](Cc1cnc[nH]1)NC(=O)Cc1ccc(C(F)(F)F)cc1)C(=O)N[C@H](C)C(=O)N[C@@H](Cc1cnc[nH]1)C(=O)N1CCC[C@@H]1CN[C@@H](Cc1ccccc1)C(N)=O` showed an IC50 in assay [1] of 3.7 nM.
`CC(C)[C@H](NC(=O)[C@H](C)NC(=O)[C@H](Cc1c[nH]c2ccccc12)NC(=O)[C@H](Cc1c[nH]cn1)NC(=O)[C@@H](C)c1ccccc1)C(=O)N[C@H](C)C(=O)N[C@@H](Cc1c[nH]cn1)C(=O)N1CCC[C@@H]1CN[C@@H](Cc1ccccc1)C(N)=O` (X6-HWAV[dA]H-{dProψ(CH2NH)PheNH2}) yielded an Activity in assay [3] of 7e-08. Moreover, the IC50 in assay [1] was 1.3 nM; in assay [2], 1 nM.
With `CC(C)[C@H](NC(=O)[C@H](C)NC(=O)[C@H](Cc1c[nH]c2ccccc12)NC(=O)[C@H](Cc1cnc[nH]1)NC(=O)C1CCc2ccccc2C1)C(=O)N[C@H](C)C(=O)N[C@@H](Cc1cnc[nH]1)C(=O)N1CCC[C@@H]1CN[C@@H](Cc1ccccc1)C(N)=O` (some centres not stated), the half-maximal inhibitory concentration (IC50) in assay [1] is 0.079 nM; in assay [2] it was 0.3 nM.
Molecule `CC(NC(=O)[C@H](Cc1c[nH]c2ccccc12)NC(=O)[C@H](Cc1c[nH]cn1)NC(=O)CCc1ccccc1)C(=O)N[C@H](C(=O)NC(C)C(=O)N[C@@H](Cc1c[nH]cn1)C(=O)N1CCC[C@H]1C(O)CC(=O)N[C@@H](Cc1ccccc1)C(N)=O)C(C)C` (stereo in doubt) yielded an Activity in assay [3] of 26 nM. Besides, the IC50 in assay [1] stood at 31 nM; in assay [2] it was 50 nM.
`CC(C)[C@H](NC(=O)[C@H](C)NC(=O)[C@H](Cc1c[nH]c2ccccc12)NC(=O)[C@H](Cc1cnc[nH]1)NC(=O)C[C@@H](C)c1ccccc1)C(=O)N[C@H](C)C(=O)N[C@@H](Cc1cnc[nH]1)C(=O)N1CCC[C@@H]1CN[C@@H](Cc1ccccc1)C(N)=O` had an IC50 in assay [1] of 0.49 nM.
As for `CC(C)[C@H](NC(=O)[C@H](C)NC(=O)[C@H](Cc1c[nH]c2ccccc12)NC(=O)[C@H](Cc1cnc[nH]1)NC(=O)CCc1cccc(C(F)(F)F)c1)C(=O)N[C@H](C)C(=O)N[C@@H](Cc1cnc[nH]1)C(=O)N1CCC[C@@H]1CN[C@@H](Cc1ccccc1)C(N)=O`, the figures for the IC50 in assay [1] and in assay [2] were 0.16 nM and 10 nM, respectively.
`CC(C)[C@H](NC(=O)[C@H](C)NC(=O)[C@H](Cc1c[nH]c2ccccc12)NC(=O)[C@H](Cc1c[nH]cn1)NC(=O)Cc1ccccc1C(F)(F)F)C(=O)N[C@H](C)C(=O)N[C@@H](Cc1c[nH]cn1)C(=O)N1CCC[C@@H]1CN[C@@H](Cc1ccccc1)C(N)=O` (X2-HWAV[dA]H-{dProψ(CH2NH)PheNH2}) returned an Activity in assay [3] of 330 nM. Also, the IC50 in assay [1] was 12 nM.
In assay [3], `CC(NC(=O)[C@H](Cc1c[nH]c2ccccc12)NC(=O)[C@H](Cc1cccs1)NC(=O)CCc1ccccc1)C(=O)N[C@H](C(=O)NC(C)C(=O)N[C@@H](Cc1c[nH]cn1)C(=O)N1CCC[C@H]1CN[C@@H](Cc1ccccc1)C(N)=O)C(C)C` (stereo in doubt) displayed an Activity of 50 nM. Moreover, the 50% inhibitory concentration (IC50) in assay [1] worked out at 56 nM; in assay [2], 10 nM.
As to `CC(NC(=O)[C@H](Cc1csc2ccccc12)NC(=O)[C@H](Cc1c[nH]cn1)NC(=O)CCc1ccccc1)C(=O)N[C@H](C(=O)NC(C)C(=O)N[C@@H](Cc1c[nH]cn1)C(=O)N1CCC[C@@H]1CN[C@@H](Cc1ccccc1)C(N)=O)C(C)C` (stereo in doubt), in assay [3], the Activity was determined as 430 nM. In assay [1], the 50% inhibitory concentration (IC50) came out at 0.75 nM.
In turn, `CC(NC(=O)[C@H](Cc1c[nH]c2ccccc12)NC(=O)[C@H](Cc1c[nH]cn1)NC(=O)CCc1ccccc1)C(=O)N[C@H](C(=O)NC(C)C(=O)N[C@@H](Cc1c[nH]cn1)C(=O)N1CCC[C@H]1CN[C@@H](Cc1ccccc1)C(N)=O)C(C)C` (stereo in doubt) had an Activity in assay [3] of 1 nM. The IC50 in assay [1] amounted to 0.22 nM; in assay [2], 0.001 nM.
`CC(C)[C@H](NC(=O)[C@H](C)NC(=O)[C@H](Cc1c[nH]c2ccccc12)NC(=O)[C@H](Cc1c[nH]cn1)NC(=O)[C@H](C)c1ccccc1)C(=O)N[C@H](C)C(=O)N[C@@H](Cc1c[nH]cn1)C(=O)N1CCC[C@@H]1CN[C@@H](Cc1ccccc1)C(N)=O` (X5-HWAV[dA]H-{dProψ(CH2NH)PheNH2}): the Activity in assay [3] is 0.9 nM. In addition, the IC50 in assay [1] was 0.95 nM; in assay [2], 30 nM.
`CC(C)[C@H](NC(=O)[C@H](C)NC(=O)[C@H](Cc1c[nH]c2ccccc12)NC(=O)[C@H](Cc1c[nH]cn1)NC(=O)CCc1ccccc1)C(=O)N[C@H](C)C(=O)N[C@@H](Cc1c[nH]cn1)C(=O)N1CCC[C@@H]1CN[C@@H](Cc1ccc(O)cc1)C(N)=O` (Hydrocinnamoyl-HWAV[dA]H-X3): in assay [3], the Activity stood at 10 nM. The IC50 in assay [1] was found to be 0.33 nM.
Regarding `CC(C)[C@H](NC(=O)[C@H](C)NC(=O)[C@H](Cc1c[nH]c2ccccc12)NC(=O)[C@H](Cc1cnc[nH]1)NC(=O)CCc1ccccc1)C(=O)N(C)CC(=O)N[C@@H](Cc1cnc[nH]1)C(=O)N1CCC[C@H]1CN[C@@H](Cc1ccccc1)C(N)=O` (Hydrocinnamoyl-HWAV[Sar]H-{ProΨ(CH2NH)PheNH2}), the IC50 in assay [1] came out at 21 nM; in assay [2] it was 0.1 nM.
As to `CC(C)[C@H](NC(=O)[C@H](C)NC(=O)[C@H](Cc1c[nH]c2ccccc12)NC(=O)[C@H](Cc1cnc[nH]1)NC(=O)CCc1ccc(O)cc1)C(=O)N[C@H](C)C(=O)N[C@@H](Cc1cnc[nH]1)C(=O)N1CCC[C@@H]1CN[C@@H](Cc1ccccc1)C(N)=O` (Desaminotyrosyl-HWAV[dA]H-{dProψ(CH2NH)PheNH2}), the figures for the IC50 in assay [1] and in assay [2] were 0.23 nM and 0.05 nM, respectively.
`CC(NC(=O)[C@@H](NC[C@H](C)NC(=O)[C@H](Cc1c[nH]c2ccccc12)NC(=O)[C@H](Cc1c[nH]cn1)NC(=O)CCc1ccccc1)C(C)C)C(=O)N[C@@H](Cc1c[nH]cn1)C(=O)N1CCC[C@H]1CN[C@@H](Cc1ccccc1)C(N)=O` (stereo in doubt) registered an Activity in assay [3] of 47 nM. For the same molecule, the IC50 in assay [1] is greater than 10 nM.
`CC(C)[C@H](NC(=O)[C@H](C)NC(=O)[C@H](Cc1c[nH]c2ccccc12)NC(=O)[C@H](Cc1c[nH]cn1)NC(=O)CCc1ccccc1)C(=O)N[C@H](C)C(=O)N[C@@H](Cc1c[nH]cn1)C(=O)N1CCC[C@@H]1CNC(Cc1ccccc1)C(N)=O` (stereo in doubt): the concentration for half-maximal inhibition (IC50) in assay [1] turned out to be 0.038 nM.
Consider `CC(C)[C@H](NC(=O)[C@H](C)NC(=O)[C@H](Cc1c[nH]c2ccccc12)NC(=O)[C@H](Cc1cnc[nH]1)NC(=O)c1cccc2ccccc12)C(=O)N[C@H](C)C(=O)N[C@@H](Cc1cnc[nH]1)C(=O)N1CCC[C@@H]1CN[C@@H](Cc1ccccc1)C(N)=O`, for which the IC50 is 0.05 nM in assay [1] and 0.001 nM in assay [2].
The like results for `CC(C)[C@H](NC(=O)[C@H](C)NC(=O)[C@H](Cc1c[nH]c2ccccc12)NC(=O)[C@H](Cc1cnc[nH]1)NC(=O)CCc1ccccc1)C(=O)N[C@H](C)C(=O)N[C@@H](Cc1cnc[nH]1)C(=O)N1CCC[C@@H]1CN[C@H](Cc1ccc2ccccc2c1)C(N)=O` were, in that order, 2 nM and 5 nM.
In assay [3], `CC(C)[C@H](NC(=O)[C@H](C)NC(=O)[C@H](Cc1c[nH]c2ccccc12)NC(=O)[C@H](Cc1c[nH]cn1)NC(=O)[C@@H](N)Cc1ccc2ccccc2c1)C(=O)N[C@H](C)C(=O)N[C@@H](Cc1c[nH]cn1)C(=O)N1CCC[C@@H]1CN[C@@H](Cc1ccccc1)C(N)=O` came in with an Activity of 45 nM. Besides, the IC50 in assay [1] came out at 7.7 nM.
The molecule `CC(C)[C@H](NC(=O)[C@H](C)NC(=O)[C@H](Cc1c[nH]c2ccccc12)NC(=O)[C@H](Cc1cnc[nH]1)NC(=O)Cc1cccc(C(F)(F)F)c1)C(=O)N[C@H](C)C(=O)N[C@@H](Cc1cnc[nH]1)C(=O)N1CCC[C@@H]1CN[C@@H](Cc1ccccc1)C(N)=O` returned an IC50 in assay [1] of 8.4 nM.
In turn, `CC(C)[C@H](NC(=O)[C@H](C)NC(=O)[C@H](Cc1c[nH]c2ccccc12)NC(=O)[C@H](Cc1c[nH]cn1)NC(=O)CCN1c2ccccc2Sc2ccccc21)C(=O)N[C@H](C)C(=O)N[C@@H](Cc1c[nH]cn1)C(=O)N1CCC[C@@H]1CN[C@@H](Cc1ccccc1)C(N)=O` (X9-HWAV[dA]H-{dProψ(CH2NH)PheNH2}) displayed an Activity in assay [3] of 29 nM. Besides, in assay [1], the IC50 was determined as 1.9 nM.
